The source made the active and inactive calls. The calls are words filed in the database; no cut-off is given here.
Legend:
L6 [1] = experiment: Increase in glucose uptake in rat L6 cells at 3 uM pre-treated with compound for 30 mins using 2-deoxy-D-[1,2-3H]glucose and measured after 2 hrs by liquid scintillation counting method; type: functional
Method in brief: (§1)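 L6 myotubes exposed to compound for 2 h at 1.5, 3, 6, 12 or 24 μM; 2-deoxyglucose uptake expressed as fold over untreated control; 3 μM (−)-arctigenin run alongside as positive control; mean ± SEM of 3 independent experiments.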

L6 [2] = experiment: Increase in glucose uptake in rat L6 cells at 3 uM […] using 2-deoxy-D-[1,2-3H]glucose and measured after 2 hrs […] by liquid scintillation counting method; type: functional; method in brief: as §1
L6 [3] = experiment: Ratio of glucose uptake in rat L6 cells at 3 uM after 2 hrs to glucose uptake in rat L6 cells at 3 uM after 2 hrs in presence of 3 uM (-)-arctigenin; type: functional
Method in brief: (§2)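 Glucose uptake in L6 myotubes after 2 h compound exposure divided by uptake with the 3 μM (−)-arctigenin positive control run in parallel.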

L6 [4] = experiment: Increase in glucose uptake in rat L6 cells at 24 uM pre-treated with compound for 30 mins using 2-deoxy-D-[1,2-3H]glucose and measured after 2 hrs […] by liquid scintillation counting method; type: functional; method in brief: as §1
L6 [5] = experiment: Increase in glucose uptake in rat L6 cells at 24 uM pre-treated with compound for 30 mins using 2-deoxy-D-[1,2-3H]glucose and measured after 2 hrs by liquid scintillation counting method; type: functional; method in brief: as §1
L6 [6] = experiment: Ratio of glucose uptake in rat L6 cells at 24 uM after 2 hrs to glucose uptake in rat L6 cells at 24 uM after 2 hrs in presence of 3 uM (-)-arctigenin; type: functional; method in brief: as §2
L6 [7] = experiment: Increase in glucose uptake in rat L6 cells at 6 umol/L pre-treated with compound for 30 mins using 2-deoxy-D-[1,2-3H]glucose and measured after 2 hrs by liquid scintillation counting method relative to control; type: functional; method in brief: as §1
L6 [8] = experiment: Increase in glucose uptake in rat L6 cells at 3 umol/L pre-treated with compound for 30 mins using 2-deoxy-D-[1,2-3H]glucose and measured after 2 hrs by liquid scintillation counting method relative to control; type: functional; method in brief: as §1
L6 [9] = experiment: Increase in glucose uptake in rat L6 cells at 0.75 uM to 3 uM pre-treated with compound for 30 mins using 2-deoxy-D-[1,2-3H]glucose and measured after 2 hrs by liquid scintillation counting method; type: functional, cell-based
L6 [10] = experiment: Induction of AMPK activation in rat L6 cells assessed as increase in ACC phosphorylation at 3 uM incubated for 2 hrs by Western blotting method; type: cell-based
Method in brief: (§3)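 L6 myotubes treated 2 h at the stated concentrations; phosphorylated AMPK and phosphorylated ACC detected by immunoblot.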

L6 [11] = experiment: Induction of AMPK activation in rat L6 cells assessed as increase in ACC phosphorylation at 6 uM incubated for 2 hrs by Western blotting method; type: cell-based; method in brief: as §3
L6 [12] = experiment: Induction of AMPK phosphorylation in rat L6 cells at 1.5 uM incubated for 2 hrs by Western blotting method; type: cell-based; method in brief: as §3
L6 [13] = experiment: Ratio of glucose uptake in rat L6 cells at 1.5 uM after 2 hrs to glucose uptake in rat L6 cells at 1.5 uM after 2 hrs in presence of 3 uM (-)-arctigenin; type: functional; method in brief: as §2
L6 [14] = experiment: Increase in glucose uptake in rat L6 cells at 1.5 uM pre-treated with compound for 30 mins using 2-deoxy-D-[1,2-3H]glucose and measured after 2 hrs by liquid scintillation counting method; type: functional; method in brief: as §1
L6 [15] = experiment: Increase in glucose uptake in rat L6 cells at 1.5 uM pre-treated with compound for 30 mins using 2-deoxy-D-[1,2-3H]glucose and measured after 2 hrs in presence of 3 uM (-)-arctigenin by liquid scintillation counting method; type: functional; method in brief: as §1
L6 [16] = experiment: Induction of AMPK phosphorylation in rat L6 cells at 3 uM incubated for 2 hrs by Western blotting method; type: cell-based; method in brief: as §3
L6 [17] = experiment: Induction of AMPK activation in rat L6 cells assessed as increase in ACC phosphorylation at 1.5 uM incubated for 2 hrs by Western blotting method; type: cell-based; method in brief: as §3
L6 [18] = experiment: Induction of AMPK phosphorylation in rat L6 cells at 6 uM incubated for 2 hrs by Western blotting method; type: cell-based; method in brief: as §3
Mus musculus [19] = experiment: Toxicity in ob/ob mouse assessed as effect on feeding behavior at 50 mg/kg, ip bid for 23 days; type: organism-based; details: in vivo, 552 h
Method in brief: (§4)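 ob/ob mice given 50 mg/kg intraperitoneally or vehicle twice daily for 23 d; body weight and food intake recorded regularly, fed and fasting blood glucose measured throughout, serum triacylglycerol, cholesterol and NEFA measured at end of treatment; mean ± SEM, n = 6–8 mice, compared with vehicle group.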

L6 [20] = experiment: Ratio of glucose uptake in rat L6 cells at 6 uM after 2 hrs to glucose uptake in rat L6 cells at 6 uM after 2 hrs in presence of 3 uM (-)-arctigenin; type: functional; method in brief: as §2
L6 [21] = experiment: Induction of fatty acid oxidation in rat L6 cells at 6 uM using [9,10-3H(N)]-palmitic acid incubated for 2 hrs; type: functional, cell-based
Method in brief: (§5)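 Fatty acid oxidation measured in L6 myotubes after compound treatment, also with compound C to block AMPK; mean ± SEM, n = 3 independent experiments.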

L6 [22] = experiment: Increase in glucose uptake in rat L6 cells at 6 uM pre-treated with compound for 30 mins using 2-deoxy-D-[1,2-3H]glucose and measured after 2 hrs […] by liquid scintillation counting method; type: functional; method in brief: as §1
L6 [23] = experiment: Induction of depolarization of mitochondrial membrane potential in rat L6 cells incubated for 10 mins by fluorescence based assay; type: functional, cell-based
Method in brief: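 L6 myotubes treated 10 min over a concentration series; mitochondrial membrane potential (Δψm) depolarization measured; mean ± SEM, n = 3 independent experiments.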

[24] = Tmax in ob/ob mouse at 50 mg/kg, ip measured after 0.5 to 24 hrs; type: ADME, organism-based; details: in vivo
Mus musculus [25] = experiment: Antidiabetic activity in ob/ob mouse assessed as reduction in fed glucose levels at 50 mg/kg, ip bid for 12 days; type: functional; parameters: scale not given: the % may be the effect or the level left; method in brief: as §4
Mus musculus [26] = experiment: Reduction in respiratory exchange ratio in ob/ob mouse at 50 mg/kg, ip measured at 6 min intervals […] at 23 degC by indirect calorimetry; type: functional, organism-based
L6 [27] = experiment: Increase in glucose uptake in rat L6 cells at 6 uM pre-treated with compound for 30 mins using 2-deoxy-D-[1,2-3H]glucose and measured after 2 hrs by liquid scintillation counting method; type: functional; method in brief: as §1
Mus musculus [28] = experiment: Antidiabetic activity in ob/ob mouse assessed as reduction in fasting blood glucose levels at 50 mg/kg, ip bid for 12 days; type: functional; parameters: scale not given: the % may be the effect or the level left; method in brief: as §4
Mus musculus [29] = experiment: Antidiabetic activity in ob/ob mouse assessed as reduction in NEFA levels at 50 mg/kg, ip bid for 23 days; type: functional; parameters: scale not given: the % may be the effect or the level left; method in brief: as §4
L6 [30] = experiment: Induction of fatty acid oxidation in rat L6 cells at 3 uM using [9,10-3H(N)]-palmitic acid incubated for 2 hrs; type: functional, cell-based; method in brief: as §5
Mus musculus [31] = experiment: Antidiabetic activity in ob/ob mouse assessed as effect on serum triglyceride levels at 50 mg/kg, ip bid for 23 days; type: functional, organism-based; method in brief: as §4
[32] = Cmax in ob/ob mouse at 50 mg/kg, ip measured after 0.5 to 24 hrs; type: ADME, organism-based; parameters: dose 50 mg/kg, route intraperitoneal; details: in vivo
[33] = AUC (0 to t) in ob/ob mouse at 50 mg/kg, ip measured after 0.5 to 24 hrs; type: ADME, organism-based; parameters: dose 50 mg/kg, time upper 24 hr, time lower 0.5 hr, route intraperitoneal; details: in vivo
Mus musculus [34] = experiment: Antidiabetic activity in ob/ob mouse assessed as reduction in body weight at 50 mg/kg, ip bid for 23 days measured on day 3; type: functional, organism-based; method in brief: as §4
L6 [35] = experiment: Increase in glucose uptake in rat L6 cells pre-treated with compound for 30 mins using 2-deoxy-D-[1,2-3H]glucose and measured after 2 hrs in presence of 10 uM AMPK inhibitor compound-C by liquid scintillation counting method; type: functional, cell-based
Method in brief: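 L6 myotube 2-deoxyglucose uptake after compound exposure, tested with and without the AMPK inhibitor compound C; mean ± SEM, n = 3 independent experiments.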

Mus musculus [36] = experiment: Antidiabetic activity in ob/ob mouse assessed as reduction in total cholesterol levels at 50 mg/kg, ip bid for 23 days; type: functional; parameters: scale not given: the % may be the effect or the level left; method in brief: as §4
L6 [37] = experiment: Induction of fatty acid oxidation in rat L6 cells using [9,10-3H(N)]-palmitic acid incubated for 2 hrs in presence of AMPK inhibitor compound-C; type: functional, cell-based; method in brief: as §5

COc1ccc(C[C@H]2COC(=O)[C@@H]2Cc2cccc(Cl)c2)cc1OC
Activity (L6 [1]): 114.8%
Activity (L6 [2]): 212.4%
Ratio (L6 [3]): 0.54

COc1ccc(C[C@H]2COC(=O)[C@@H]2Cc2cccc(O)c2)cc1OC
Activity (L6 [4]): 217.8%
Activity (L6 [5]): 180.3%
Ratio (L6 [6]): 0.828

COc1cc(C[C@H]2COC[C@@H]2Cc2ccc(OC)c(OC)c2)ccc1O
fold change (FC) (L6 [7]): 1.31

COc1ccc(C[C@H]2COC(=O)[C@@H]2Cc2ccc(C#N)cc2)cc1OC
Activity (L6 [1]): 136.7%
Activity (L6 [2]): 258.7%
Ratio (L6 [3]): 0.528

COc1cc(C[C@H]2C(=O)OC[C@@H]2Cc2ccc(OC)c(OC)c2)ccc1O [ARCTIGENIN]
fold change (FC) (L6 [8]): 1.75
Activity (L6 [9]): Dose-dependent effect

COc1ccc(C[C@@H]2COC(=O)[C@H]2Cc2ccc(Cl)cc2)cc1OC
Activity (L6 [10]): inactive
Activity (L6 [11]): inactive
Activity (L6 [12]): inactive
Ratio (L6 [13]): 0.494
Activity (L6 [14]): 103.1%
Activity (L6 [15]): 208.9%
Activity (L6 [16]): inactive
Activity (L6 [17]): inactive
Activity (L6 [18]): inactive

COc1ccc(CC2COC(=O)C2Cc2ccc(Cl)cc2)cc1OC (racemic)
Activity (Mus musculus [19]): Non-toxic
Ratio (L6 [20]): 0.936
Activity (L6 [21]): Active
Activity (L6 [22]): 185.5%
Activity (L6 [23]): Dose-dependent effect
Tmax [24]: 30 min
Activity (Mus musculus [25]): 27.7%
Activity (Mus musculus [26]): Active
Activity (L6 [27]): 173.7%
Activity (Mus musculus [28]): 27.3%
Activity (Mus musculus [29]): 10%
Activity (L6 [30]): Active
Activity (Mus musculus [31]): inactive
Cmax [32]: 508 ng/mL
AUC(0-t) [33]: 1880 ng·h/mL
Activity (Mus musculus [34]): Active
Activity (L6 [35]): inactive
Activity (Mus musculus [36]): 22.4%
Activity (L6 [37]): inactive

COc1ccc(C[C@H]2COC(=O)[C@@H]2Cc2ccccc2O)cc1OC
Ratio (L6 [13]): 0.579
Activity (L6 [14]): 137.6%
Activity (L6 [15]): 237.6%

COc1cccc(C[C@H]2COC(=O)[C@@H]2Cc2ccc(O)c(OC)c2)c1
Ratio (L6 [13]): 0.503
Activity (L6 [14]): 121.2%
Activity (L6 [15]): 241%

COc1cc(CC2C(=O)OCC2Cc2ccc(OC)c(OC)c2)ccc1O (racemic)
Activity (L6 [10]): Active
fold change (FC) (L6 [8]): 1.62
Activity (L6 [21]): Active
Activity (L6 [23]): Dose-dependent effect
Activity (L6 [9]): Dose-dependent effect
Tmax [24]: 30 min
Activity (L6 [12]): Active
Activity (L6 [16]): Active
Activity (L6 [17]): Active
Activity (L6 [35]): inactive
Activity (L6 [37]): inactive

COc1cc(C[C@H]2C(=O)OC[C@@H]2Cc2cc(OC)c(OC)c(OC)c2)ccc1O
Ratio (L6 [20]): 0.551
Activity (L6 [22]): 233.9%
Activity (L6 [27]): 128.8%

COc1ccccc1C[C@H]1C(=O)OC[C@@H]1Cc1ccc(OC)c(OC)c1
Activity (L6 [1]): 97.4%
Activity (L6 [2]): 190.1%
Ratio (L6 [3]): 0.512

COc1ccc(C[C@H]2COC(=O)[C@@H]2Cc2ccc(N)cc2)cc1OC
Activity (L6 [1]): 126.6%
Activity (L6 [2]): 205.4%
Ratio (L6 [3]): 0.616

— ChEMBL document CHEMBL3576806, “Design and synthesis of novel arctigenin analogues for the amelioration of metabolic disorders” (ACS Med Chem Lett, 2015)
